Experimental data as given in ChEMBL document CHEMBL1156283, “Discovery and optimization of 2-(4-substituted-pyrrolo[2,3-b]pyridin-3-yl)methylene-4-hydroxybenzofuran-3(2H)-ones as potent and selective ATP-competitive inhibitors of the mammalian target of rapamycin (mTOR)” (Bioorg Med Chem Lett, 2010).
pIC50: −log10 of the molar value.

How the values were obtained:
[1] = Half life in mouse microsomes in phase 1 using NADPH as a cofactor; type: ADME, Microsome
[2] = species on record: Homo sapiens; experiment: Selectivity ratio of IC50 for PI3Kalpha to IC50 for mTOR
Summary of the method: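 Selectivity is calculated as the IC50 against PI3K divided by the IC50 against mTOR.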

[3] = Half life in mouse microsomes in phase 1/2 using NADPH and UDPGA as a cofacto; type: ADME, Microsome
[4] = tested on: LNCaP; experiment: Cytotoxicity against human LNCAP cells; type: functional, cell-based
[5] = target: Serine/threonine-protein kinase mTOR (Homo sapiens, UniProt P42345); experiment: Inhibition of mTOR
[6] = target: Phosphatidylinositol 4,5-bisphosphate 3-kinase catalytic subunit alpha isoform (Homo sapiens, UniProt P42336); experiment: Inhibition of PI3Kalpha
Chain of Phosphatidylinositol 4,5-bisphosphate 3-kinase catalytic subunit alpha isoform (P42336 whole entry, canonical isoform): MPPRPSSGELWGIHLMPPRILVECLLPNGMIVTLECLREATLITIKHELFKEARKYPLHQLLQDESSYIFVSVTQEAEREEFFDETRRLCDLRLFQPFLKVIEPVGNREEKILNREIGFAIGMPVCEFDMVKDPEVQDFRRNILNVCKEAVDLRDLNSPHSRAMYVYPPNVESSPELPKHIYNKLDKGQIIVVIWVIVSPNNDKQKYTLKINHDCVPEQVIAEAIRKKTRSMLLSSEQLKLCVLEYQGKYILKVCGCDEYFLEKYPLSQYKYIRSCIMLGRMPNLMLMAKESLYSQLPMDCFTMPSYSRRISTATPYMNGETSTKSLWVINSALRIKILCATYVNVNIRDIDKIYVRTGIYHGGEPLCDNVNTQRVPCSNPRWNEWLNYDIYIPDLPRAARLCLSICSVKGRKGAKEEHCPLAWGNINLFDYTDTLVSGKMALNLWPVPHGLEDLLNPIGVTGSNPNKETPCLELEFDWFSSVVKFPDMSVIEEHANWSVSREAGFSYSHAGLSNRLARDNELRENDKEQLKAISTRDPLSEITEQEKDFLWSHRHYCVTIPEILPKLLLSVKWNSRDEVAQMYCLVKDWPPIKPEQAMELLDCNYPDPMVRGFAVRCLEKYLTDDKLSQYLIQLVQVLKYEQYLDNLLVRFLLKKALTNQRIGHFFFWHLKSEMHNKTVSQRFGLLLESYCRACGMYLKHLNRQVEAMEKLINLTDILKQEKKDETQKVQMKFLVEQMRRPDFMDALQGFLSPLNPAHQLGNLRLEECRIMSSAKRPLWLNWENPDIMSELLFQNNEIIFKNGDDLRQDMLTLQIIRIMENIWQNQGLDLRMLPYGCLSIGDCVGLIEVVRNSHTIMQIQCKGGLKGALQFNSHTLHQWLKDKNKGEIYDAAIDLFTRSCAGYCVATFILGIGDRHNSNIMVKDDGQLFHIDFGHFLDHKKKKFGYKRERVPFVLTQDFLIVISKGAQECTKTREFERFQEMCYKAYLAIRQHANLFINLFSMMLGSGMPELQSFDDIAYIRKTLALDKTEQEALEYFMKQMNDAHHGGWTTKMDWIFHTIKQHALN

[7] = target: Tyrosine-protein kinase Lyn (Homo sapiens, UniProt P07948); experiment: Inhibition of LYN A
[8] = target: Fibroblast growth factor receptor 1 (Homo sapiens, UniProt P11362)
[9] = target: Tyrosine-protein kinase ABL1 (Homo sapiens, UniProt P00519); experiment: Inhibition of ABL1
Chain of Tyrosine-protein kinase ABL1 (P00519 whole entry): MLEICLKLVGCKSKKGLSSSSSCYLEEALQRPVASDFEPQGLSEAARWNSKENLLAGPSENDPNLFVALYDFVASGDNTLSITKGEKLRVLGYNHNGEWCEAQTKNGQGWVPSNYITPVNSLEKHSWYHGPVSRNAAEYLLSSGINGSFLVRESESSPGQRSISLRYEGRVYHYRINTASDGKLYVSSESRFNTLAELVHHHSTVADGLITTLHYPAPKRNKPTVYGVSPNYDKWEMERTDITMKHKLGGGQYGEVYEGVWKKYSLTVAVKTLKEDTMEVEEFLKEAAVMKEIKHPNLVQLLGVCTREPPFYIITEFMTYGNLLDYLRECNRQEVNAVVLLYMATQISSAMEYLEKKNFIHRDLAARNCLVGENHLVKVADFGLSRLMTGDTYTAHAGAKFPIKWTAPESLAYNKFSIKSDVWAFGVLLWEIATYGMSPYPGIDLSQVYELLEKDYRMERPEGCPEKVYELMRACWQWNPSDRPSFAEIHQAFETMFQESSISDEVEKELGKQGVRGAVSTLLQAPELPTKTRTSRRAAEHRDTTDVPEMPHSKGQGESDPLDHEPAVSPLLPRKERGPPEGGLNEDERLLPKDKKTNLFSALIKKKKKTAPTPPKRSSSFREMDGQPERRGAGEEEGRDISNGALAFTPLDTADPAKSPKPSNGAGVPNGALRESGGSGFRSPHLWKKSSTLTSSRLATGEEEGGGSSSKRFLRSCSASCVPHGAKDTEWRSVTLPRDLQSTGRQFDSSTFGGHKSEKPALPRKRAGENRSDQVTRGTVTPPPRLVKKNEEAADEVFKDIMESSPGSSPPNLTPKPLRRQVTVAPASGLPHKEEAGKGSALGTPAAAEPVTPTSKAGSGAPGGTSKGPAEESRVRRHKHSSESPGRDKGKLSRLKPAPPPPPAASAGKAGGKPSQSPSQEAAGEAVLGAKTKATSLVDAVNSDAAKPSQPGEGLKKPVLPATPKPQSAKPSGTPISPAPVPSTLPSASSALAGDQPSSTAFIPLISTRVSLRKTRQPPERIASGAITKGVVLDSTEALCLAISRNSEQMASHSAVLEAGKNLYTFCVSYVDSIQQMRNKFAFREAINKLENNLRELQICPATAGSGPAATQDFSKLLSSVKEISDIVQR

[10] = target: Cyclin-dependent kinase 2 (Homo sapiens, UniProt P24941); experiment: Inhibition of CDK2
[11] = target: Aurora kinase B (Homo sapiens, UniProt Q96GD4); experiment: Inhibition of Aurora B
[12] = target: Tyrosine-protein kinase HCK (Homo sapiens, UniProt P08631); experiment: Inhibition of HCK
Chain of Tyrosine-protein kinase HCK (P08631 whole entry): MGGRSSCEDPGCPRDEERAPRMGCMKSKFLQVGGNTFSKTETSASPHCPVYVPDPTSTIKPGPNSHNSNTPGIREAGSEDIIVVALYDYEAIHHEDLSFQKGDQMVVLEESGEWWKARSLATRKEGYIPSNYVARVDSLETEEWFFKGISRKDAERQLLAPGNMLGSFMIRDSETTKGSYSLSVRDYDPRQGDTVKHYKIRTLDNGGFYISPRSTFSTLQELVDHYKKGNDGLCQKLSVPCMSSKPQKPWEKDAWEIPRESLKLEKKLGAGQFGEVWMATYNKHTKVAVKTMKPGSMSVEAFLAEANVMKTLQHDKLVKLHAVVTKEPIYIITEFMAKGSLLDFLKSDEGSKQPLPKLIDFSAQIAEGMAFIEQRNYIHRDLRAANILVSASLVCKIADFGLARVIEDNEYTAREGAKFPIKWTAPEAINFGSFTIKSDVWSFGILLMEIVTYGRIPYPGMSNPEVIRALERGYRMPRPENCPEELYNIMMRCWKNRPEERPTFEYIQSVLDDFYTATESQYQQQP

[13] = target: Glycogen synthase kinase-3 beta (Homo sapiens, UniProt P49841); experiment: Inhibition of GSK3-beta
Chain of Glycogen synthase kinase-3 beta (P49841 whole entry): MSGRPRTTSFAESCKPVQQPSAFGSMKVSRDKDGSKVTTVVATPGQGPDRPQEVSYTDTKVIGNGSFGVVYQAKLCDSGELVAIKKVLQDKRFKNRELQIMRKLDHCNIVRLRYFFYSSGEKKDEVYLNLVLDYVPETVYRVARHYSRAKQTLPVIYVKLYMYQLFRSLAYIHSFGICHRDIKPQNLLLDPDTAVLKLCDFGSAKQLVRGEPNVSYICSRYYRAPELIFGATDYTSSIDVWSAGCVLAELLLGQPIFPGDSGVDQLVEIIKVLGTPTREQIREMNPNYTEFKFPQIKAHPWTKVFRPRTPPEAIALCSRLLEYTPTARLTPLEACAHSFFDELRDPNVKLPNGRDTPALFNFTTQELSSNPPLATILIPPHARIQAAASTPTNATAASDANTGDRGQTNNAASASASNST

[14] = target: Cyclin-dependent kinase 1 (Homo sapiens, UniProt P06493); experiment: Inhibition of CDK1
Chain of Cyclin-dependent kinase 1 (P06493 whole entry): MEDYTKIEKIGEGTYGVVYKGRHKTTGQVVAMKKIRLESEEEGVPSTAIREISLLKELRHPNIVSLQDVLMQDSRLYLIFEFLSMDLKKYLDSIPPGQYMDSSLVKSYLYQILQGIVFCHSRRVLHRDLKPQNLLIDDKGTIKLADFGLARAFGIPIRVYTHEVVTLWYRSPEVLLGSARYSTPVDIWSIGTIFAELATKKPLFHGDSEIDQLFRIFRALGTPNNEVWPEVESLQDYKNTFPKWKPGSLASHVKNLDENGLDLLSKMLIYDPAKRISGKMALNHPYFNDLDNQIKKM

[15] = target: Ribosomal protein S6 kinase alpha-1 (Homo sapiens, UniProt Q15418); experiment: Inhibition of RSK1
Chain of Ribosomal protein S6 kinase alpha-1 (Q15418 whole entry): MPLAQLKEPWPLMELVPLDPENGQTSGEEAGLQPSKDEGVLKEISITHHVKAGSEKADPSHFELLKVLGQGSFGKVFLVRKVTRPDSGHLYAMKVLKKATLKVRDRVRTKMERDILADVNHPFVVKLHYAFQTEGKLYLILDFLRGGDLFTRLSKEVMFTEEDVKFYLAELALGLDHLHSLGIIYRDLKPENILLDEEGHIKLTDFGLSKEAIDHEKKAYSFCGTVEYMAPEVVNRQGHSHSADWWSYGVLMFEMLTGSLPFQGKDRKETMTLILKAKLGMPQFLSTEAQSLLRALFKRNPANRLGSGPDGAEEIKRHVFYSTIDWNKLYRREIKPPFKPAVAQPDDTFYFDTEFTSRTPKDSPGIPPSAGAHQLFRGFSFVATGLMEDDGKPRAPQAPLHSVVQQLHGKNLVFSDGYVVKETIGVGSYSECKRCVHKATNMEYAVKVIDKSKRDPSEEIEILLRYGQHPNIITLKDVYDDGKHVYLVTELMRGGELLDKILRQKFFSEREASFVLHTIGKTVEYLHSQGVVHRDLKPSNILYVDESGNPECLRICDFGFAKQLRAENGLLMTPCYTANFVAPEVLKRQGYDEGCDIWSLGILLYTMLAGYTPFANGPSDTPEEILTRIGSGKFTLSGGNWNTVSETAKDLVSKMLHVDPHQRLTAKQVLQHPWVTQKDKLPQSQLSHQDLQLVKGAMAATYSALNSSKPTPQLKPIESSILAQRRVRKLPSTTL

[16] = target: MAP kinase-activated protein kinase 2 (Homo sapiens, UniProt P49137)
[17] = target: Mitogen-activated protein kinase 1 (Homo sapiens, UniProt P28482)
Chain of Mitogen-activated protein kinase 1 (P28482 whole entry): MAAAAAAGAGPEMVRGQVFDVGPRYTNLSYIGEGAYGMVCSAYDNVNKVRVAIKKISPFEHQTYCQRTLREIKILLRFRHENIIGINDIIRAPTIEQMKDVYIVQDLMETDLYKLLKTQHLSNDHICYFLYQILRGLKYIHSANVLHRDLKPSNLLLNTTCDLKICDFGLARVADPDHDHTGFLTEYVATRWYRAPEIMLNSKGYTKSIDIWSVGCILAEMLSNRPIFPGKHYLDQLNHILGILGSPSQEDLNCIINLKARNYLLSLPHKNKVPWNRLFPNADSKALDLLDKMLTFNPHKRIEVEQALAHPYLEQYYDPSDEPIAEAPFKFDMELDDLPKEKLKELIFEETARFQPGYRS

[18] = target: Glycogen synthase kinase-3 alpha (Homo sapiens, UniProt P49840); experiment: Inhibition of GSK3alpha
Chain of Glycogen synthase kinase-3 alpha (P49840 whole entry): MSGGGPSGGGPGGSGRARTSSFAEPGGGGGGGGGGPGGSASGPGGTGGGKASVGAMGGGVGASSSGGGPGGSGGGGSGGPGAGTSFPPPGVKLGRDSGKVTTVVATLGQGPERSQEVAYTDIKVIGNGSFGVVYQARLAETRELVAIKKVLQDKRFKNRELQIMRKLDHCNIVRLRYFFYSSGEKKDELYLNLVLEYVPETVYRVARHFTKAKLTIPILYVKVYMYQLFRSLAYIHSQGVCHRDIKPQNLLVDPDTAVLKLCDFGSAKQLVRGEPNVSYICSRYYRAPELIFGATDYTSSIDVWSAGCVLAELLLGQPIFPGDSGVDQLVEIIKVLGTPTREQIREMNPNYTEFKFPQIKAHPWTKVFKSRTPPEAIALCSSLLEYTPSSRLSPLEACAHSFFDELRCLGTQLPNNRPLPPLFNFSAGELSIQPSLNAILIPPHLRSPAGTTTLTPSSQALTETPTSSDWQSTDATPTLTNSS

Structure (SMILES) | half-life [1] [min] | Ratio IC50 [2] | half-life [3] [min] | pIC50 [5] | pIC50 [4] | other results
Cn1cc(/C=C2\Oc3cc(O)cc(O)c3C2=O)c2c(-c3ccccc3)ccnc21 | 20 | 137 | 2 | 9.34 | 7.11 | 
Cn1cc(/C=C2\Oc3cccc(O)c3C2=O)c2c(N3CCC(N)CC3)ccnc21 |  | 6 |  |  | 6.62 | 
Cn1cc(/C=C2\Oc3cccc(O)c3C2=O)c2c(-c3ccc(C(=O)N4CC5CCC(C4)O5)cc3)ccnc21 | 6 | 103 | 2 | 9.25 | 8.10 | 
Cn1cc(/C=C2\Oc3cc(O)cc(O)c3C2=O)c2c(-c3ccccc3)cccc21 |  |  |  |  | 5.85 | pIC50 [6]: 5.83
Cn1cc(/C=C2\Oc3cccc(O)c3C2=O)c2c(N3CC4CCC(C3)O4)ccnc21 |  | 274 |  | 9.42 | 8.70 | 
Cn1cc(/C=C2\Oc3cccc(O)c3C2=O)c2c(-c3ccc(C(=O)N4CCN(CCO)CC4)cc3)ccnc21 | > 30 | 256 | > 30 | 9.41 | 9.00 | 
CN1CCN(C(=O)C2CCN(c3ccnc4c3c(/C=C3\Oc5cccc(O)c5C3=O)cn4C)CC2)CC1 | > 30 | 12 | > 30 |  | > 9.00 | 
Cn1cc(/C=C2\Oc3cccc(O)c3C2=O)c2c(-c3ccccc3)ccnc21 | 22 | 25.8 |  | 8.46 |  | 
Cn1cc(/C=C2\Oc3cccc(O)c3C2=O)c2c(N3CCC(C(=O)N4CC5CCC(C4)O5)CC3)ccnc21 | > 30 | 26 | 16 |  | 9.00 | pIC50 [6]: 7.28
CN(C)C(=O)c1ccccc1-c1ccnc2c1c(/C=C1\Oc3cccc(O)c3C1=O)cn2C |  | 32.8 |  |  | < 4.22 | 
Cn1cc(/C=C2\Oc3cccc(O)c3C2=O)c2c(N3CCOCC3)ccnc21 |  | 24 |  |  | 8.30 | 
Cn1cc(/C=C2\Oc3cccc(O)c3C2=O)c2c(N3C4CCC3COC4)ccnc21 |  | 9 |  |  | 8.70 | 
CCn1cc(/C=C2\Oc3cccc(O)c3C2=O)c2c(-c3ccc(C(=O)N4CCN(CCO)CC4)cc3)ccnc21 |  | 98 |  |  | 8.40 | pIC50 [6]: 6.34
Cn1cc(/C=C2\Oc3cccc(O)c3C2=O)c2c(-c3ccc(C(=O)NCCO)cc3)ccnc21 |  |  |  |  |  | pIC50 [7]: 4.56; pIC50 [8]: 7.30; pIC50 [9]: 5.01; pIC50 [10]: 4.45; pIC50 [11]: 4.65; pIC50 [12]: 4.57; pIC50 [13]: 5.23; pIC50 [14]: 4.41; pIC50 [15]: 4.34; pIC50 [16]: 8.19; pIC50 [17]: 7.30; pIC50 [18]: 4.97
CN(C)C(=O)c1cccc(-c2ccnc3c2c(/C=C2\Oc4cccc(O)c4C2=O)cn3C)c1 |  | 20.5 |  |  | 6.22 | 
CN(C)C(=O)c1ccc(-c2ccnc3c2c(/C=C2\Oc4cccc(O)c4C2=O)cn3C)cc1 |  | 65 |  | 9.26 | 8.40 | 
Cn1cc(/C=C2\Oc3cccc(O)c3C2=O)c2c(N3CCC(C(N)=O)CC3)ccnc21 |  | 41 |  | 9.14 | 8.00 | 

Further lines, with some results ahead:

half-life [1] [min] | Ratio IC50 [2] | half-life [3] [min] | pIC50 [5] | Structure (SMILES) | pIC50 [4] | other results
 | 11 |  |  | Cn1cc(/C=C2\Oc3cc(O)ccc3C2=O)c2c(-c3ccccc3)ccnc21 | 5.74 | 
> 30 | 46 | 20 | 9.17 | CN(C)C(=O)C1CCN(c2ccnc3c2c(/C=C2\Oc4cccc(O)c4C2=O)cn3C)CC1 | 9.00 | pIC50 [6]: 7.52
> 30 | 13 | 14 | 8.73 | Cn1cc(/C=C2\Oc3cccc(O)c3C2=O)c2c(N3CCC(C(=O)N4CCN(CCO)CC4)CC3)ccnc21 | 9.00 | pIC50 [6]: 7.60
 | 46 |  |  | CN1CCN(c2ccnc3c2c(/C=C2\Oc4cc(O)cc(O)c4C2=O)cn3C)CC1 | 6.96 | pIC50 [6]: 7.37
> 30 | 45 | > 30 |  | Cn1cc(/C=C2\Oc3cccc(O)c3C2=O)c2c(N3CCC(C(=O)N4CCOCC4)CC3)ccnc21 | > 9.00 | 
 | 1.7 |  | 7.38 | Cn1cc(/C=C2\Oc3cc(O)cc(O)c3C2=O)c2cccnc21 | 5.19 | pIC50 [6]: 7.11
 | 63 |  | 8.56 | CN1CCN(c2ccnc3c2c(/C=C2\Oc4cccc(O)c4C2=O)cn3C)CC1 | 8.52 | 
> 30 | 97 | 10 |  | Cn1cc(/C=C2\Oc3cccc(O)c3C2=O)c2c(-c3ccc(C(=O)N4CCOCC4)cc3)ccnc21 | 9.00 | 
 | 9 |  |  | Cn1cc(/C=C2\Oc3cccc(O)c3C2=O)c2c(N3CCC(CN)CC3)ccnc21 | 7.12 | 
28 | 70 | 24 |  | CN1CCN(C(=O)c2ccc(-c3ccnc4c3c(/C=C3\Oc5cccc(O)c5C3=O)cn4C)cc2)CC1 | 8.05 | 
